PMC7449315 (Journal for Immunotherapy of Cancer, 2020)
“And” between values parts separate entries of the source, which are not always exact repeats. Equal values may be shown once. Marks after values point to notes of the source that are not given here.

Experiments:
tumor IDO1 = tumor IDO1 (Mus musculus, UniProt P28776); format: in vivo; settings: MC38 tumor-bearing mice; 30, 75 or 200 mg/kg
Procedure, shortened: (§1)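 Female adult C57BL/6 mice were inoculated subcutaneously with 0.5×10^6 IDO1-expressing MC38 colon carcinoma cells. At average tumor volumes of about 200–250 mm3 they received a single oral dose of the test compound (30, 75 or 200 mg/kg) or vehicle. Plasma, liver and tumor were sampled at 1, 2, 4, 8 and 24 h. Drug, kynurenine and tryptophan were measured by LC-MS/MS, and the kynurenine:tryptophan ratio was derived. Data are mean±SEM.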

[1] = M4112 levels in plasma, liver and tumor of mice bearing MC38 tumors; format: in vivo; settings: MC38 tumor-bearing mice
Procedure, shortened: as §1

advanced solid tumors = experiment: phase I trial: preliminary antitumor activity; format: in vivo, human
Procedure, shortened: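 Patients with advanced solid tumors received twice-daily oral doses in 28-day cycles. CT or MRI was done at baseline and within 7 days before day 1 of cycles 3, 5 and 7, then every three cycles. The investigator assessed objective response, best overall response, disease control and progression-free survival per RECIST 1.1. Binary endpoints used exact Clopper-Pearson 95% CI and PFS used Kaplan-Meier.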

[2] = phase I trial: plasma pharmacokinetics; format: in vivo, human
Procedure, shortened: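 Patients were dosed orally twice daily. Blood was sampled on cycle 1 days 1 and 15 (predose and 0.5, 1, 2, 3, 4, 6 and 8 h postdose), on day 8 (predose), and on cycle 2 day 1 (predose and 2 h). Plasma drug levels were measured by LC-MS/MS. Non-compartmental analysis gave Cmax, tmax and AUC0–8, dose-normalized values, predose concentrations and day 15/day 1 accumulation. Dose proportionality was tested with a power model.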

IDO1 = IDO1 (Homo sapiens, UniProt P14902); experiment: IDO1 activity in ex vivo LPS-stimulated whole blood from M4112-treated patients
[3] = 100 to 600 mg two times per day, day 15
[4] = Cycle 1, day 1, 100 mg two times per day, n=3, geometric mean (CV%)
[5] = Cycle 1, day 1, 200 mg two times per day, n=3, geometric mean (CV%)
[6] = Cycle 1, day 1, 400 mg two times per day, n=3, geometric mean (CV%)
[7] = Cycle 1, day 1, 600 mg two times per day, n=3, geometric mean (CV%)
[8] = Cycle 1, day 1, 800 mg two times per day, n=3, geometric mean (CV%)
[9] = Cycle 1, day 8, 100 mg two times per day, n=3, geometric mean (CV%)
[10] = Cycle 1, day 8, 200 mg two times per day, n=3, geometric mean (CV%)
[11] = Cycle 1, day 8, 400 mg two times per day, n=3, geometric mean (CV%)
[12] = Cycle 1, day 8, 600 mg two times per day, n=3, geometric mean (CV%)
[13] = Cycle 1, day 8, 800 mg two times per day, n=3, geometric mean (CV%)
[14] = Cycle 1, day 15, 100 mg two times per day, n=3, geometric mean (CV%)
[15] = Cycle 1, day 15, 200 mg two times per day, n=3, geometric mean (CV%)
[16] = Cycle 1, day 15, 400 mg two times per day, n=3, geometric mean (CV%)
[17] = Cycle 1, day 15, 600 mg two times per day, n=3, geometric mean (CV%)
[18] = Cycle 1, day 15, 800 mg two times per day, n=1, individual value
[19] = Cycle 2, day 1, 100 mg two times per day, n=3, geometric mean (CV%)
[20] = Cycle 2, day 1, 200 mg two times per day, n=2, individual values
[21] = Cycle 2, day 1, 400 mg two times per day, n=3, geometric mean (CV%)
[22] = Cycle 2, day 1, 600 mg two times per day, n=2, individual values
[23] = Cycle 2, day 1, 800 mg two times per day, n=1, individual value

Chain of IDO1 (P14902 whole entry): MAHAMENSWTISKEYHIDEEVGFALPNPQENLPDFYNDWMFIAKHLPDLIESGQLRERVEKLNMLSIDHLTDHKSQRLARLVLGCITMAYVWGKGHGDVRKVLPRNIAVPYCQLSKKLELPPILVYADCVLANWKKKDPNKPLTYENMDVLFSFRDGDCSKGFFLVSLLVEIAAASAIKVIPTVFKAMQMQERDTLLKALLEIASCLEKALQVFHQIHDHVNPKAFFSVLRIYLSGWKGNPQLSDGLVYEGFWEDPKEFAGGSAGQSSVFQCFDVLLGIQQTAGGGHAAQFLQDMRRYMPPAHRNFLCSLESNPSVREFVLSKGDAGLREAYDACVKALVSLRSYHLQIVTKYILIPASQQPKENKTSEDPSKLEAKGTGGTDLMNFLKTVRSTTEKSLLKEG
Chain of tumor IDO1 (P28776 whole entry): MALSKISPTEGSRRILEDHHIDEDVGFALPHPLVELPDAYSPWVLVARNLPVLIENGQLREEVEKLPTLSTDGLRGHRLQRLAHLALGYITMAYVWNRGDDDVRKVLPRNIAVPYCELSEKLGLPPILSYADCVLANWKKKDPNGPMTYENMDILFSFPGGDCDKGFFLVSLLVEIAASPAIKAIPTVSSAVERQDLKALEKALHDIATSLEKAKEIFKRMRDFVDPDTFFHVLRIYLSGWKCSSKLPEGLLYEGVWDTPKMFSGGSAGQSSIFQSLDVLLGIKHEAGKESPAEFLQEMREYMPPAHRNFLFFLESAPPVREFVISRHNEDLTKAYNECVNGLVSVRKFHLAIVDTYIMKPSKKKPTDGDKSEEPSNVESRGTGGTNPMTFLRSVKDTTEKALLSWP

NS(=O)(=O)[C@H]1CC[C@](F)(CC[C@H]2c3ccccc3-c3cncn32)CC1 [M4112]
kynurenine:tryptophan ratio in the liver and plasma (tumor IDO1): dose-dependent reduction
exposure to M4112 in the liver compared with both the plasma and the tumor [1]: approximately 10 fold
concentration of M4112 in the tumor by 24 hours post-treatment ([1]; single oral dose): decreased to baseline levels
time at which the concentration of M4112 in the tumor peaked ([1]; single oral dose 30, 75 or 200 mg/kg, post-treatment): 1 to 2 h
best overall response stable disease, patients (advanced solid tumors; 9 of 15 patients): 60.0%
median progression-free survival (advanced solid tumors; 15 patients): 3.7 months
objective responses (advanced solid tumors; 15 patients): no objective responses
increase of mean exposure with dose [2, 3]: greater than dose-proportional
slope estimate of dose proportionality (power model) [2, 3]: 1.46–1.67
accumulation / autoinduction following two times per day dosing ([2]; 100–600 mg dose range): no appreciable accumulation or evidence of autoinduction
AUC0–8 [2, 4]: 3550 (14.4) ngxh/mL
AUC0–8/dose [2, 4]: 35.5 (14.4) ngxh/mL/mg
Cmax [2, 4]: 806 (9.9) ng/mL
Cmax/dose [2, 4]: 8.06 (9.9) ng/mL/mg
tmax ([2]; Cycle 1, day 1, 100 mg two times per day, n=3, median (min, max)): 1.08 (1.08, 2.12) hours
AUC0–8 [2, 5]: 8740 (13.6) ngxh/mL
AUC0–8/dose [2, 5]: 43.7 (13.6) ngxh/mL/mg
Cmax [2, 5]: 2110 (13.6) ng/mL
Cmax/dose [2, 5]: 10.5 (13.6) ng/mL/mg
tmax ([2]; Cycle 1, day 1, 200 mg two times per day, n=3, median (min, max)): 2.10 (2.07, 3.08) hours
AUC0–8 [2, 6]: 27,700 (21.4) ngxh/mL
AUC0–8/dose [2, 6]: 69.1 (21.4) ngxh/mL/mg
Cmax [2, 6]: 7670 (39.6) ng/mL
Cmax/dose [2, 6]: 19.2 (39.6) ng/mL/mg
tmax ([2]; Cycle 1, day 1, 400 mg two times per day, n=3, median (min, max)): 1.08 (1.07, 1.08) hours
AUC0–8 [2, 7]: 50,400 (7.7) ngxh/mL
AUC0–8/dose [2, 7]: 84.0 (7.7) ngxh/mL/mg
Cmax [2, 7]: 11,700 (24.6) ng/mL
Cmax/dose [2, 7]: 19.6 (24.6) ng/mL/mg
tmax ([2]; Cycle 1, day 1, 600 mg two times per day, n=3, median (min, max)): 1.00 (0.97, 1.07) hours
AUC0–8 [2, 8]: 14,600 (85.1) ngxh/mL
AUC0–8/dose [2, 8]: 18.2 (85.1) ngxh/mL/mg
Cmax [2, 8]: 2770 (83.6) ng/mL
Cmax/dose [2, 8]: 3.47 (83.6) ng/mL/mg
tmax ([2]; Cycle 1, day 1, 800 mg two times per day, n=3, median (min, max)): 2.08 (2.07, 4.12) hours
Cpre [2, 9]: 156 (58.2) ng/mL
Cpre/dose [2, 9]: 1.56 (58.2) ng/mL/mg
Cpre [2, 10]: 96.5 (85.0) ng/mL
Cpre/dose [2, 10]: 0.482 (85.0) ng/mL/mg
Cpre [2, 11]: 1240 (51.6) ng/mL
Cpre/dose [2, 11]: 3.11 (51.6) ng/mL/mg
Cpre [2, 12]: 4410 (54.5) ng/mL
Cpre/dose [2, 12]: 7.35 (54.5) ng/mL/mg
Cpre [2, 13]: 5200 (105.4) ng/mL
Cpre/dose [2, 13]: 6.50 (105.4) ng/mL/mg
AUC0–8 [2, 14]: 4790 (25.4) ngxh/mL
AUC0–8/dose [2, 14]: 47.9 (25.4) ngxh/mL/mg
Cmax [2, 14]: 975 (34.9) ng/mL
Cmax/dose [2, 14]: 9.75 (34.9) ng/mL/mg
Cpre [2, 14]: 221 (20.5) ng/mL
Cpre/dose [2, 14]: 2.21 (20.5) ng/mL/mg
tmax ([2]; Cycle 1, day 15, 100 mg two times per day, n=3, median (min, max)): 3.08 (2.12, 4.13) hour
AUC0–8 [2, 15]: 7580 (11.5) ngxh/mL
AUC0–8/dose [2, 15]: 37.9 (11.5) ngxh/mL/mg
Cmax [2, 15]: 1720 (20.5) ng/mL
Cmax/dose [2, 15]: 8.58 (20.5) ng/mL/mg
Cpre [2, 15]: 199 (53.9) ng/mL
Cpre/dose [2, 15]: 0.997 (53.9) ng/mL/mg
tmax ([2]; Cycle 1, day 15, 200 mg two times per day, n=3, median (min, max)): 2.10 (1.00, 6.08) hour
AUC0–8 [2, 16]: 31,500 (28.8) ngxh/mL
AUC0–8/dose [2, 16]: 78.8 (28.8) ngxh/mL/mg
Cmax [2, 16]: 6560 (27.4) ng/mL
Cmax/dose [2, 16]: 16.4 (27.4) ng/mL/mg
Cpre [2, 16]: 1630 (45.7) ng/mL
Cpre/dose [2, 16]: 4.08 (45.7) ng/mL/mg
tmax ([2]; Cycle 1, day 15, 400 mg two times per day, n=3, median (min, max)): 1.08 (0.50, 3.00) hour
AUC0–8 [2, 17]: 59,500 (12.7) ngxh/mL
AUC0–8/dose [2, 17]: 99.2 (12.7) ngxh/mL/mg
Cmax [2, 17]: 12,100 (2.2) ng/mL
Cmax/dose [2, 17]: 20.2 (2.2) ng/mL/mg
Cpre [2, 17]: 3380 (42.4) ng/mL
Cpre/dose [2, 17]: 5.63 (42.4) ng/mL/mg
tmax ([2]; Cycle 1, day 15, 600 mg two times per day, n=3, median (min, max)): 1.03 (0.93, 2.17) hour
AUC0–8 [2, 18]: 93,200† ngxh/mL
AUC0–8/dose [2, 18]: 116† ngxh/mL/mg
Cmax [2, 18]: 21,100† ng/mL
Cmax/dose [2, 18]: 26.4† ng/mL/mg
Cpre [2, 18]: 9810† ng/mL
Cpre/dose [2, 18]: 12.3† ng/mL/mg
tmax [2, 18]: 2.00† hour
Cpre [2, 19]: 128 (67.7) ng/mL
Cpre/dose [2, 19]: 1.28 (67.7) ng/mL/mg
Cpre [2, 20]: 83.3 ng/mL and 85.2 ng/mL
Cpre/dose [2, 20]: 0.417 ng/mL/mg and 0.426 ng/mL/mg
Cpre [2, 21]: 957 (72.1) ng/mL
Cpre/dose [2, 21]: 2.39 (72.1) ng/mL/mg
Cpre [2, 22]: 1910 ng/mL and 2560 ng/mL
Cpre/dose [2, 22]: 3.18 ng/mL/mg and 4.27 ng/mL/mg
Cpre [2, 23]: 8560† ng/mL
Cpre/dose [2, 23]: 10.7† ng/mL/mg
tmax ([2]; across all dose levels on both days 1 and 15, approximately): 1 to 3 h
M4112 exposure of the 800 mg two times per day cohort ([2]; cycle 1, day 1): initially lower than that of the other dose groups
IDO1 activity inhibited (IDO1; 800 mg two times per day, throughout the dosing interval): Approximately 90%
IDO1 inhibition in ex vivo stimulated blood (IDO1; across all doses tested): rapid onset of IDO1 inhibition
time of maximum IDO1 inhibition (IDO1; post-M4112 administration): 1 to 4 h
dose dependence of IDO1 inhibition (IDO1; steady state): trend toward dose-dependent IDO1 inhibition
